# Screening results deposited in PubChem BioAssay by The Scripps Research Institute Molecular Screening Center.
# This is a sample that favours compounds with a hit; in the whole collection about 2% have one here.
# M1 ag = activates human CHRM1 receptor. P11229. CHO-K1 hM1, Fluo-8 calcium fluorescence, agonist mode; 0% DMSO, 100% acetylcholine EC100. activation, % at 3 µM. 360,000 compounds, 0.33% hits. AID 588814;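 active means activation above the run's mean compound activation plus 3 SD, cut at about 16% in these data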;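 further: peak over basal fluorescence ratio within a 140 s kinetic read after compound addition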
# M5 antag = antagonists of human muscarinic M5 receptor (CHRM5); 360,000 compounds, 0.59% hits; CHO-hM5 cells, Fluo-8 calcium fluorescence, ACh EC80; AID 624040; inhibition, % at 3 µM;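 active means inhibition above a per-plate cutoff, the mean of that plate's test compounds plus 3 SD, cut at about 27% in these data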;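 further: 0% = acetylcholine EC80 with DMSO and 100% = DMSO without agonist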
# Target sequence (P08912 whole entry, looked up): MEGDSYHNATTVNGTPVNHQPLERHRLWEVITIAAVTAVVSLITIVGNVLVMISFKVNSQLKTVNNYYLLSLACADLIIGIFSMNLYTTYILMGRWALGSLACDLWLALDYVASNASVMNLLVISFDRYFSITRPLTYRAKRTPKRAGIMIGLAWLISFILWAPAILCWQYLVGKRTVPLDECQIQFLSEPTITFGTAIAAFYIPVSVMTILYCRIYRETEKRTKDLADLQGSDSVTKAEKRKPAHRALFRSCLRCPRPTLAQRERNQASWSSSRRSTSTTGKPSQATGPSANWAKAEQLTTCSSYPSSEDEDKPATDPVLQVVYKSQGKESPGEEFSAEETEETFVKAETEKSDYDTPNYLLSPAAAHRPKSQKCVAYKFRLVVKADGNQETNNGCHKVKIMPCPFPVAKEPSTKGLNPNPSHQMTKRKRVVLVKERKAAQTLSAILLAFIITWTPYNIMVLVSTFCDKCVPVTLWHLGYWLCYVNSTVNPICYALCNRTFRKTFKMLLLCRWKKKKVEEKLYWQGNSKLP
# CHRM5 agonist = agonists of human muscarinic M5 receptor (CHRM5); P08912; 360,000 compounds, 0.19% hits; activation, % at 3 µM; CHO-K1 hM5 cells, Fluo-8 calcium fluorescence; 0% DMSO wells, 100% maximal acetylcholine response; AID 624037;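 active means activation above the run's mean over test compounds plus 3 SD, cut at about 23% in these data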;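 further: signal is peak over basal fluorescence ratio across the kinetic read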
# CHRM5 PAM = CHRM5 positive allosteric modulation; activation, % at 3 µM; 360,000 compounds, 0.3% hits; CHO-K1 hM5, Fluo-8 calcium, ACh EC20 PAM; 0% = ACh EC20, 100% = ACh EC100;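 active means activation above the run cutoff, the mean activation of all test compounds plus 3 SD, cut at about 18% in these data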
#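 Probe or stimulus: acetylcholine, EC20 level; Assay system: human M5 receptor in CHO-K1 cells; Schedule: compound preincubation 140 s before EC20 acetylcholine addition; Technique: intracellular calcium via Fluo-8 fluorescence; Dosing: single-point, 3 µM nominal; Read-out basis: percent activation from peak-over-basal fluorescence ratio, scaled EC20-to-EC100 acetylcholine; Repeats: one well per compound, no replicates.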
# CHRM1 PAM = potentiates human M1 receptor response to acetylcholine. 360,000 compounds, 0.088% hits. CHO-K1 hM1, Fluo-8 calcium fluorescence, ACh EC20; 0% = ACh EC20, 100% = maximal ACh. activation, % at 3 µM. P11229; in the data active means activation above about 19%, passing the limit was not always enough
# M1 antag = human CHRM1 antagonism. CHO-K1 hM1, Fluo-8 calcium fluorescence, ACh EC80 antagonist. inhibition, % at 3 µM. 360,000 compounds, 1.3% hits. AID 588852;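 active means percent inhibition above its own plate's cutoff, namely the mean of that plate's compound wells plus 3 SD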;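 further: peak over basal fluorescence ratio during 140 s after agonist addition; 0% = ACh EC80 plus DMSO and 100% = DMSO alone without agonist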
# * marks the source's active call; other numbers are inactive results; / = no result shown.
SMILES,M1 ag,M5 antag,CHRM5 agonist,CHRM5 PAM,CHRM1 PAM,M1 antag
Oc1ccc(C[C@@H]2CNCCN2CCc2cc(C(F)(F)F)cc(C(F)(F)F)c2)cc1,-1,-1,8,15,25*,-6
Cc1cccc(C(O)c2ncc(-c3ccccc3F)[nH]2)c1C (stereo not given),0,-6,1,0,20,-27
COc1cc(OC)c(OC)cc1CN1CCCC(C(=O)c2ccc3c(c2)OCO3)C1 (stereo not given),-10,6,-4,-6,-13,6
Cc1ccc(/C=C/C(=O)Nc2ccc(S(=O)(=O)Nc3ncccn3)cc2)cc1,-5,-14,6,26*,11,0
CC(C)Cn1c(N)c(C(=O)COC(=O)Cc2cccs2)c(=O)n(C)c1=O,3,32*,6,-10,-12,30*
OC(C#CCN1CCCCC1)(c1ccccc1)c1ccccc1,-8,100*,-21,-36,-26,100*
C#CCN1C(=O)S/C(=C/C=C/c2ccc(N(C)C)cc2)C1=O,36*,18,8,-7,-18,47*
Cc1ccccc1S(=O)(=O)NC(=O)C1(C)CCN1C(=O)c1c(C)noc1C (stereo not given),0,0,1,-1,5,-3
O=C(C1CCCCC1)N1C[C@@H](O)[C@H](n2cc(C3CC3)nn2)C[C@@H]1c1ccc(Cl)cc1,3,-5,1,2,17,-19
CN1C(=O)N(CC(=O)c2ccc3c(c2)OCO3)C(=O)C12CCCCC2,2,5,1,-3,12,-20
O=C(c1cc2ccccc2cc1OCC(O)CN1CCCCC1)N1CCCCC1 (stereo not given),-12,6,0,-4,-19,33*
O=C(N/N=C/CCc1ccccc1)c1ccc(CN2c3cccc4cccc(c34)S2(=O)=O)cc1,21*,-2,1,9,17,-11
CC(C)c1cccc(-c2csc(C(C)(O)c3ccccc3)n2)c1 (stereo not given),-4,-5,-1,-5,0,-16
O=C(Nc1cccc(S(=O)(=O)Nc2ccc(Cl)cc2)c1)c1ccc(Cl)nc1,1,35*,5,-20,-15,29*
Cc1cccc(S(=O)(=O)N2C[C@@H](O)COC[C@@H]3O[C@H](CC(=O)NCCCN4CCOCC4)CC[C@H]32)c1,/,8,-1,-6,/,/
CCCCCCCCCCCCCCCC[N+](C)(C)CC,0,77*,-1,-19,-26,90*
CC(=O)N(C)C[C@H]1Oc2ncc(Br)cc2C(=O)N([C@H](C)CO)C[C@@H]1C,-5,-9,2,4,0,-4
OC(COc1ccc(Cl)cc1)CN1CCN(c2ccccn2)CC1 (stereo not given),-6,-4,-11,10,2,-2
Cc1nnc2ccc(-c3cccc(NS(=O)(=O)c4ccccc4[N+](=O)[O-])c3)nn12,-7,10,-4,-11,-24,32*
O=S1(=O)C[C@H](N2CCC[C@@H]2CO)[C@@H](COCc2ccccc2)N1,-4,2,2,1,10,2
O=[N+]([O-])c1cc(Cl)cc(/C=N/n2cnnc2)c1O,2,4,15,25*,0,6
CN(C)CCN1C(=O)C(=O)/C(=C(/O)c2ccc(F)cc2)C1c1ccccc1F (stereo not given),-6,29*,-3,-7,2,-2
CCOC(=O)CC(=O)CSc1nnc2sc3ccccc3n12,-4,-15,-9,35*,4,-5
CN(C)CCCCOc1ccccc1F,1,9,-12,2,5,-10
O=C1c2ccccc2C(c2nnnn2-c2ccc3c(c2)OCCO3)N1CCOc1ccccc1 (stereo not given),/,0,2,-5,/,/
SMILES,M1 ag,M5 antag,CHRM5 agonist,CHRM5 PAM,CHRM1 PAM,M1 antag
CC(C)(C)c1ccc(C(=O)OCCN2CCCCC2)cc1,-7,13,-2,-9,-30,45*
CCOC(=O)C1CCCN(C(=O)c2sc3nc(-c4ccc(OC)cc4)cn3c2C)C1 (stereo not given),28*,-7,6,-4,-6,-1
O=c1c2ccccc2nc(SCc2ccc([N+](=O)[O-])cc2)n1-c1ccccc1,-3,7,-2,-6,23*,12
COc1ccc(-c2ccc(C(=O)NCC3CCOCC3)c3occc23)c(C)c1,-1,2,3,-11,-12,12
O=C(c1ccc2c(c1)OCO2)C1CCCN(Cc2cccc(C(F)(F)F)c2)C1 (stereo not given),-7,18,-7,-10,-24,63*
O=C(C1CCCN1S(=O)(=O)c1cccc2cccnc12)N1CCn2c1nc1ccccc12 (stereo not given),13,10,0,-4,19,-6
O=C(Nc1cccc(-c2nc3ccccc3s2)c1)c1cc(=O)c2ccccc2o1,-4,4,-2,-2,4,-6
CCOC(=O)c1ccc(N2CCN(c3ccc(F)cc3)CC2)c(NC(=O)Nc2cccc(OC)c2)c1,-5,-2,-1,-3,-15,34*
O=C(O)CN1C(=O)C2C3CCC(C3)C2C1=O (stereo not given),-1,-3,1,3,-1,-7
COc1ccc(NC(=O)COc2ccccc2C(=O)NCC(c2ccccc2)N(C)C)cc1Cl (stereo not given),-8,57*,-6,-19,-31,73*
COc1cc(CNC(=O)C2CCCC2)cc(OC)c1OC,1,-8,-2,9,27*,-26
Cc1cc(C)n(CC(O)Cn2c3ccccc3c3ccccc32)n1 (stereo not given),-4,-4,-3,3,1,1
Cc1ccc(Nc2nc(N)nc(N)c2N=O)cc1C,13,-7,6,1,4,-5
Cc1ccc(OC(F)F)c(NC(=O)Nc2cccc(C(F)(F)F)c2)c1,-5,18,1,-20,-22,28*
CCCCN1CC(N2CCN(CCO)CC2)CS1(=O)=O (stereo not given),20*,3,3,4,17,-1
CCOC(=O)c1ccc(N2CCN(C(=O)c3ccccc3)CC2)c(NC(=O)c2ccco2)c1,-4,18,-1,-7,-9,12
CCC(CC)C(=O)N(C)c1c(C)nc2c(OCC=C(C)C)cccn12,-7,0,0,0,-3,-9
CC(=O)Nc1ccc(C(=O)N/N=C/c2ccc(F)cc2)cc1,-4,4,1,7,-1,-4
CC(C)Cn1c(N)c(C(=O)COC(=O)Cc2cccc(C(F)(F)F)c2)c(=O)n(C)c1=O,-2,17,3,-26,-18,38*
Cc1ccc(C)c(N2CCN(c3ccc4cc(S(=O)(=O)N5CCCCC5)ccc4n3)CC2)c1,-1,-22,-2,18*,16,-23
